A word on the pIC50: it is −log10 of the IC50, conventionally taken in molar units. Low values mean a large IC50, high ones a small IC50. A word on the GI50: it is the concentration giving 50% growth inhibition. Read a high GI50 as lower sensitivity of the cells. For orientation: bioavailability means the share of a dose that reaches the circulation, judged against a reference dose that is usually intravenous. One may read the half-life as the time in which the quantity being followed falls by half. By Cmax is commonly meant the peak of the concentration-time curve. By Tmax is commonly meant the time at which the peak concentration occurs.

Series [1] concerns the target T1, Serine/threonine-protein kinase B-raf (Homo sapiens, UniProt P15056, V600E). The series can be described thus: Inhibition of human BRAF V600E mutant expressed in baculovirus system. In a few lines: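 Isolated purified V600E BRAF kinase with a 45 min incubation. Enzyme inhibition measured and IC50 derived. Run in triplicate, with one compound measured once.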

Series [2] concerns the target T1, Serine/threonine-protein kinase B-raf. The series can be described thus: Inhibition of BRAF V600E mutant ERK phosphorylation in human WM266.4 cells. In kind it is cell-based. In a few lines: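 WM266.4 melanoma cells, which carry mutant V600E BRAF, exposed to inhibitor for 6 h. ERK phosphorylation (pERK) measured and IC50 derived. Run in triplicate, with a few compounds measured once.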

Series [3] is described as follows: Growth inhibition of human WM266.4 cells expressing BRAF V600E mutant after 5 days by SRB assay. It is filed as functional. The conditions noted are these: WM 266-4, 120 h.
Series [4] is described as follows: Oral bioavailability in BALB/cAnNCrl mouse at 10 mg/kg. In kind it is ADME, organism-based. The conditions noted are these: in vivo. In a few lines:
(§1)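 Female BALB/cAnNCrl mice, at least 6 weeks old. The oral arm was gavage at 10 mL/kg in DMSO/water 1:19. The iv arm was 2 mg/kg (~4 μmol/kg) at 10 mL/kg in DMSO/Tween-20/water 10:1:89, sampled at seven or eight points from 5 min to 18 or 24 h. Three mice per time point, terminal cardiac blood, plasma.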

Series [5] is described as follows: Half life in BALB/cAnNCrl mouse at 10 mg/kg, po. Also noted: dose 10 mg/kg, route oral. The conditions noted are these: in vivo. It is filed as ADME, organism-based. The gist of the method:
(§2)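 Female BALB/cAnNCrl mice, at least 6 weeks old, dosed once by oral gavage at 10 mL/kg in DMSO/water 1:19 v/v. Blood was taken at six or eight time points from 15 min to 18 or 24 h, three mice per time point, by terminal cardiac puncture under halothane or isoflurane into heparinized syringes. Plasma was snap frozen and stored at -70 °C.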

A short description of series [6]: Cmax in BALB/cAnNCrl mouse at 10 mg/kg, po. In kind it is ADME, organism-based. On the set-up: dose 10 mg/kg, route oral. The conditions noted are these: in vivo. In a few lines:
as §2

Series [7] in a line: Tmax in BALB/cAnNCrl mouse at 10 mg/kg, po. In kind it is ADME, organism-based. On the set-up: dose 10 mg/kg, route oral. The settings on record: in vivo. The gist of the method: as §2
Series [8] can be described thus: Growth inhibition of human WM266.4 cells expressing BRAF V600E mutant after 96 hrs by SRB assay. On the technique in general: Sulforhodamine B stains cellular protein and so reports cell mass.
Series [9] in a line: Growth inhibition of wild type human WM1361 cells after 5 days by SRB assay. The conditions noted are these: WM1361, 120 h.
Series [10] is described as follows: Selectivity ratio of GI50 for human WM266.4 cells expressing BRAF V600E mutant to GI50 for human WM1361 cells.
Series [11] is described as follows: Oral bioavailability in BALB/cAnNCrl mouse at 20 mg/kg. In kind it is ADME, organism-based. The settings on record: in vivo. The gist of the method:
as §1

Series [12] is described as follows: Half life in BALB/cAnNCrl mouse at 20 mg/kg, po. The conditions noted are these: in vivo. Also noted: dose 20 mg/kg, route oral. In kind it is ADME, organism-based. In a few lines:
as §2

Series [13] is described as follows: Cmax in BALB/cAnNCrl mouse at 20 mg/kg, po. It is filed as ADME, organism-based. Also noted: dose 20 mg/kg, route oral. The conditions noted are these: in vivo. In a few lines: as §2
A short description of series [14]: Tmax in BALB/cAnNCrl mouse at 20 mg/kg, po. In kind it is ADME, organism-based. On the set-up: dose 20 mg/kg, route oral. The conditions noted are these: in vivo. In a few lines:
as §2

The test system of series [15] is Liver microsomes. Nature of the series: Metabolic stability in human liver microsomes. In kind it is ADME, Microsome. The gist of the method:
(§3)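 Phase I microsomal incubation of compound at 10 μM for 30 min, stopped with 3 volumes of methanol containing 500 nM roscovitine as internal standard. Parent and metabolites were measured by LC-MS, positive-ion electrospray, on a polar reversed-phase column.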
In general terms: Liver microsomes are a subcellular fraction often used to study metabolism.

The nature of series [16]: Metabolic stability in mouse liver microsomes. It is filed as ADME, Microsome. In a few lines: as §3
Series [17] is described as follows: Ratio of plasma concentration in Crl:CD1-Foxn1nu mouse to GI50 for human WM266.4 cells xenografted in Crl:CD1-Foxn1nu mouse. In kind it is ADME. The conditions noted are these: in vivo. Background: In xenograft studies the graft and the host belong to different species.

pIC50: −log10 of the molar value.

T1 sequence (P15056 2-766 V600E limits assumed): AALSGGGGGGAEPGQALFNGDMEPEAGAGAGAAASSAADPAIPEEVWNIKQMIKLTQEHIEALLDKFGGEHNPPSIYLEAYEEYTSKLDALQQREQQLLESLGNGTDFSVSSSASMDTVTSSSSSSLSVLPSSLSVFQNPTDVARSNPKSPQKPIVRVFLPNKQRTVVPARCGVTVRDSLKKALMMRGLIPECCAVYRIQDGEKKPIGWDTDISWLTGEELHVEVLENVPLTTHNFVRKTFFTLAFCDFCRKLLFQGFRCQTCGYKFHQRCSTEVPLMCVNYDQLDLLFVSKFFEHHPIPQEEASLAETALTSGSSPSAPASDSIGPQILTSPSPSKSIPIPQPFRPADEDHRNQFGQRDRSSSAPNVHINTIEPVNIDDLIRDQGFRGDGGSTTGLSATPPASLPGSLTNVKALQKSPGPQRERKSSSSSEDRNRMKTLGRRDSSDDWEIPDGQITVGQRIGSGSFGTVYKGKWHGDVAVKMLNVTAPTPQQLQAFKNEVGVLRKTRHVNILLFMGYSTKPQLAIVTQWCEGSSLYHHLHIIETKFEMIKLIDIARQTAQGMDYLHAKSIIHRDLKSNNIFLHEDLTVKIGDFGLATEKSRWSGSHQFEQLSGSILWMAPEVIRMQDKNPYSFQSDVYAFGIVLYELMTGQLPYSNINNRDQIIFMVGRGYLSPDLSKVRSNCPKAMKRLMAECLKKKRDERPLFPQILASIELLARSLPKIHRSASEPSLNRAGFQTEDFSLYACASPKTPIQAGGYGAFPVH

For the compound `Cc1ccc(-n2nc(C(C)(C)C)cc2NC(=O)Nc2ccc(Oc3ccnc4[nH]c(=O)n(C)c34)cc2)cc1`, the pIC50 was 6.69 in [1] and 7.05 in series [2]. For the same compound, in series [3], halving of growth (GI50) required 66 nM. This compound displayed a bioavailability in series [4] of 34%. In addition, the half-life in [5] was 3.4 h. This compound also yielded a Cmax in [6] of 39.6 µM. Besides, in series [7], the Tmax turned out to be 1 h.

In the case of `Cc1ccc(-n2nc(C(C)(C)C)cc2NC(=O)Nc2ccc(Oc3ccnc4c3[nH]c(=O)n4C)cc2)cc1` [listing 1 of 2 here], the values for the pIC50 in [1] and in series [2] were 5.52 and 7.44, respectively. Also, it took 52 nM to inhibit growth in series [8] by half (GI50).

Take `CC(C)(C)c1cc(NC(=O)Nc2ccc(Oc3ccnc4[nH]c(=O)[nH]c34)cc2F)n(-c2ccccc2)n1`: the pIC50 in series [1] is 7.12; in series [2] it was 6.87. Also, the 50% growth inhibitory concentration (GI50) is 39 nM in series [3] and 660 nM in series [9]. For the same compound, the bioavailability in series [4] worked out at 24%. In addition, in series [5], the half-life is 2.8 h. The compound also showed a Cmax in [6] of 15 µM. In addition, in series [7], the time of peak concentration (Tmax) came out at 0.25 h. Moreover, the “fold change (FC)” value in [10] was determined as 17.

For `Cn1c(=O)[nH]c2nccc(Oc3ccc(NC(=O)Nc4cc(C(C)(C)C)nn4-c4ccccc4)c4ccccc34)c21`, the pIC50 in series [1] is 6.60; in series [2], 7.72. Also, the GI50 in [3] was 24 nM; in series [9], 1200 nM. Further, the bioavailability in [11] was determined as 33%. This compound showed a half-life in [12] of 1.91 h. This compound returned a Cmax in series [13] of 35.5 µM. Moreover, in series [14], the Tmax is 1.5 h. Further, the Stability in series [15] and in series [16] was less than 30% throughout. Besides, in series [10], the “fold change (FC)” value is given as 49.

For `Cn1c(=O)[nH]c2nccc(Oc3ccc(NC(=O)Nc4cc(C(C)(C)C)nn4-c4cccnc4)c4ccccc34)c21`, the pIC50 was 6.10 in series [1] and 7.00 in series [2]. In series [3], this compound registered a GI50 of 69 nM. Also, the bioavailability in series [4] is 5%. In [5], this compound gave a half-life of 0.8 h. This compound had a Cmax in [6] of 4.21 µM. The time to peak (Tmax) in series [7] was 0.5 h.

Turning to `Cc1ccc(-n2nc(C(C)(C)C)cc2NC(=O)Nc2ccc(Oc3ccnc4[nH]c(=O)n(C)c34)c3ccccc23)cc1`, the pIC50 in series [1] is 5.64; in [2], 7.59. This compound showed a GI50 in series [3] of 16 nM. The compound further registered a bioavailability in series [4] of 43%. The compound further showed a half-life in [5] of 8.4 h. The same compound displayed a Cmax in [6] of 43.3 µM. The Tmax in series [7] amounted to 1 h. Further, the Stability in series [15] and in [16] was less than 30% each time.

As to `Cc1ccc(-n2nc(C(C)(C)C)cc2NC(=O)Nc2ccc(Oc3ccnc4c3[nH]c(=O)n4C)cc2)cc1` [listing 2 of 2 here], the pIC50 is 5.92 in [1] and 7.27 in [2]. This compound had a GI50 in series [3] of 27 nM. The bioavailability in series [4] came out at 30%. Also, the half-life in series [5] is 3.4 h. This compound also showed a Cmax in series [6] of 22.7 µM. For the same compound, the Tmax in [7] is 1 h.

As to `Cc1ccc(-n2nc(C(C)(C)C)cc2NC(=O)Nc2ccc(Oc3ccnc4[nH]c(=O)[nH]c34)cc2F)cc1`, the pIC50 in [1] is 6.96; in series [2] it was 7.40. Further, the GI50 was determined as 46 nM in [3] and 790 nM in series [9]. Also, the bioavailability in series [4] amounted to 7%. Further, the half-life in [5] was 5.3 h. Besides, in [6], the concentration peaked (Cmax) at 7.42 µM. Also, the Tmax in series [7] was found to be 1.5 h. Moreover, the “fold change (FC)” value in series [10] stood at 17.

Regarding `Cc1ccc(-n2nc(C(C)(C)C)cc2NC(=O)Nc2ccc(Oc3ccnc4c3[nH]c(=O)n4C)cc2F)cn1`, the results for the pIC50 in [1] and in series [2] were 6.28 and 7.21, respectively. In series [3], the GI50 was determined as 240 nM. Also, the bioavailability in [4] came out at 17%. Also, in [5], the half-life is 12.6 h. In series [6], the concentration peaked (Cmax) at 18 µM. For the same compound, in series [7], the Tmax turned out to be 0.25 h.

With `Cn1c(=O)n(C)c2c(Oc3ccc(NC(=O)Nc4cc(C(C)(C)C)nn4-c4ccccc4)c(F)c3)ccnc21`, the pIC50 is 5.96 in series [1] and 6.91 in [2]. Besides, the GI50 in series [3] was 33 nM. The bioavailability in [4] was 59%. For the same compound, in series [5], the half-life is 2.1 h. In series [6], the Cmax came out at 4.44 µM. For the same compound, in series [7], the Tmax is 0.5 h.

Regarding `CC(C)(C)c1cc(NC(=O)Nc2ccc(Oc3ccnc4[nH]c(=O)[nH]c34)cc2)n(-c2ccccc2)n1`, the figures for the pIC50 in [1] and in series [2] were 7.03 and 6.21, respectively. For the same compound, the GI50 in [3] worked out at 390 nM; in series [9] it was 3200 nM. For the same compound, in [10], the “fold change (FC)” value was 8.

Consider `Cc1ccc(-n2nc(C(C)(C)C)cc2NC(=O)Nc2ccc(Oc3ccnc4c3n(C)c(=O)n4C)cc2F)cc1`, for which the pIC50 in series [1] is 5.95; in series [2], 7.28. In addition, the GI50 in [3] stood at 320 nM. Further, the bioavailability in series [4] is 31%. In addition, the half-life in series [5] was 9.4 h. The compound further displayed a Cmax in series [6] of 8.12 µM. In addition, the Tmax in series [7] came out at 0.5 h.

As for `Cc1ccc(-n2nc(C(C)(C)C)cc2NC(=O)Nc2ccc(Oc3ccnc4[nH]c(=O)[nH]c34)cc2)cc1`, the pIC50 in [1] is 6.85; in [2], 6.38. This compound also registered a GI50 in series [3] of 300 nM. The compound also came in with a bioavailability in series [11] of 6.5%. Besides, in series [12], the half-life is 4 h. The Cmax in series [13] came out at 3.67 µM. The Tmax in series [14] was found to be 0.5 h. Further, the Ratio in series [17] worked out at 12.

`CNC(=O)c1cc(Oc2ccc(NC(=O)Nc3ccc(Cl)c(C(F)(F)F)c3)cc2)ccn1` [SORAFENIB] came in with a GI50 in series [9] of 4500 nM. In addition, the “fold change (FC)” value in [10] was 1.
